Experimental data as given in ChEMBL document CHEMBL3232971, “Synthesis and in vitro evaluation of 12-(substituted aminomethyl) berberrubine derivatives as anti-diabetics” (2014).
Calls of active or inactive are those of the source. The rule behind the calls is not given here.

How the values were obtained:
3T3-L1 [1] = assay: Reversal of high glucose-induced insulin resistance in mouse 3T3L1 cells at 1 umol/ml; type: functional, cell-based
Outline: (§1)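 Mouse 3T3-L1 preadipocytes were grown in high-glucose DMEM with 10% FBS and phenol red. At 90% confluence they were differentiated for 4 days with FBS, insulin, dexamethasone and IBMX. Cells were replated and kept 2 days in FBS medium. Insulin resistance was induced over 4 days with low insulin and high dexamethasone. Cells were then treated with sample in phenol red-free high-glucose DMEM, at three concentrations. Controls were normal differentiated cells (blank) and untreated insulin-resistant cells (negative); rosiglitazone was the positive control.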

L6 [2] = assay: Increase in glucose transport in rat L6 cells assessed as sensitization rate at 1 umol/ml; type: functional
Outline: (§2)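 Rat L6 myoblasts were grown 24 h in high-glucose DMEM with 10% FBS and phenol red. They were differentiated to myotubes in high-glucose DMEM with 2% FBS for 6–8 days, with medium changed every 48 h. Cells were then starved serum-free overnight, and 4–6 h without serum or glucose. Samples were added in serum-free DMEM with 20 mmol glucose for 16–24 h. Supernatant glucose was read by kit at OD 490 nm. Sensitization rate = (negative OD − sample OD)/(negative OD − blank OD) × 100%, tested at two concentrations.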

3T3-L1 [3] = assay: Reversal of high glucose-induced insulin resistance in mouse 3T3L1 cells; type: functional, cell-based; outline: as §1
3T3-L1 [4] = assay: Reversal of high glucose-induced insulin resistance in mouse 3T3L1 cells assessed as relative sensitization rate at 0.10 umol/ml relative to rosiglitazone; type: functional; outline: as §1
3T3-L1 [5] = assay: Reversal of high glucose-induced insulin resistance in mouse 3T3L1 cells assessed as relative sensitization rate at 1 umol/ml relative to rosiglitazone; type: functional; outline: as §1
3T3-L1 [6] = assay: Reversal of high glucose-induced insulin resistance in mouse 3T3L1 cells assessed as insulin sensitization relative to rosiglitazone; type: functional; outline: as §1
L6 [7] = assay: Increase in glucose transport in rat L6 cells assessed as sensitization rate at 10 umol/ml; type: functional; outline: as §2
3T3-L1 [8] = assay: Reversal of high glucose-induced insulin resistance in mouse 3T3L1 cells assessed as relative sensitization rate at 10 umol/ml relative to rosiglitazone; type: functional; outline: as §1

Row | Compound | Activity (3T3-L1 [1]) | Activity (L6 [2]) [%] | Activity (3T3-L1 [3]) | Activity (3T3-L1 [4]) [%] | Activity (3T3-L1 [5]) [%] | fold change (FC) (3T3-L1 [6]) | Activity (L6 [7]) [%] | Activity (3T3-L1 [8]) [%]
1 | COc1cc(CN2CCN(C)CC2)c2cc3[n+](cc2c1O)CCc1cc2c(cc1-3)OCO2.[Cl-] | Active | 41.9 | Dose-dependent effect | -1.09 | 90.23 | 1.26 | 48.55 | 126.29
2 | COc1cc(CN(Cc2ccccc2)Cc2ccccc2)c2cc3[n+](cc2c1O)CCc1cc2c(cc1-3)OCO2.[Cl-] |  | 28.39 |  | -17.34 | -9.51 |  | 70.02 | 65.58
3 | COc1cc(CN(C)C)c2cc3[n+](cc2c1O)CCc1cc2c(cc1-3)OCO2.[Cl-] |  | 51.3 |  | -16.79 | -17.72 |  | 78.5 | 51.59
4 | CCN(CC)Cc1cc(OC)c(O)c2c[n+]3c(cc12)-c1cc2c(cc1CC3)OCO2.[Cl-] |  | 5.81 |  | 2.03 | 23.48 |  | 48.83 | 75.63
5 | COc1cc(CN2CCCC2)c2cc3[n+](cc2c1O)CCc1cc2c(cc1-3)OCO2.[Cl-] |  | 7.95 |  | -22.09 | -12.1 |  | 40.73 | 73.15
6 | COc1cc(CN(C(C)C)C(C)C)c2cc3[n+](cc2c1O)CCc1cc2c(cc1-3)OCO2.[Cl-] |  | 17.97 | Dose-dependent effect | -64.34 | 28.02 |  | 46.08 | 112.25
7 | COc1cc(CN2CCN(C(=O)OC(C)(C)C)CC2)c2cc3[n+](cc2c1O)CCc1cc2c(cc1-3)OCO2.[Cl-] |  | 23.32 | Dose-dependent effect | -43.33 | 3.14 |  | 52.51 | 107.3
8 | COc1cc(CN2CCCCC2)c2cc3[n+](cc2c1O)CCc1cc2c(cc1-3)OCO2.[Cl-] |  | 15.78 | Dose-dependent effect | 8.33 | 41.02 |  | 43.53 | 102.93
9 | COc1cc(CN2CCOCC2)c2cc3[n+](cc2c1O)CCc1cc2c(cc1-3)OCO2.[Cl-] |  | 26.16 | Dose-dependent effect | 28.22 | 68.72 |  | 57.22 | 115.14
10 | COc1ccc2cc3[n+](cc2c1OC)CCc1cc2c(cc1-3)OCO2.[Cl-] [BERBERINE CHLORIDE] |  | 21.3 |  | -2.93 | 13.27 |  | 43.28 | 74.23
11 | COc1cc(CN(c2ccccc2)c2ccccc2)c2cc3[n+](cc2c1O)CCc1cc2c(cc1-3)OCO2.[Cl-] |  | 12.43 |  | 33.38 | 62.08 |  | 53.05 | 96.66
